This is a sample that favours compounds with a hit; in the whole collection about 2% have one here.
LEDGF integ inh: blocks HIV-1 LEDGF/p75-dependent DNA integration | inhibition, % at 3.7 µM | TR-FRET IN-LEDGF/p75 DNA integration, Eu/Cy5 | 370,000 compounds, 0.64% hits | AID 743269;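 active means inhibition above the screen-wide mean plus 3 SD, cut at about 13% in these data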;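 further: signal is the Cy5 over europium emission ratio at 671 and 618 nm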
MBD2 DNA inh: inhibitors of human MBD2 binding to methylated oligonucleotide; 370,000 compounds, 0.31% hits; Q9UBB5; inhibition, % at 4.4 µM; AID 686964; TR-FRET; in the data active means inhibition above about 13%
ASAP1 inh: blocks human ASAP1-stimulated Arf1 GTP hydrolysis | GDP FP detection | inhibition, % at 16.5 µM | 360,000 compounds, 0.19% hits | AID 624377; in the data active means inhibition above about 25%
UHRF1 binding: blocks human UHRF1 binding to methylated DNA; Q96T88; inhibition, % at 4.4 µM; 370,000 compounds, 0.75% hits; AID 687016; UHRF1 binding to methylated oligo, TR-FRET; in the data active means inhibition above about 21%;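 further: UHRF1 SRA domain binding a hemimethylated CpG hairpin DNA probe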
TCR CD3 inh: inhibitors of human TCR-CD3 interaction | TAMRA-labeled TCR probe fluorescence, biochemical | inhibition, % at 9.4 µM | 360,000 compounds, 0.37% hits; in the data active means inhibition above about 19%;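 further: recombinant mutant TCR 2C K166C tagged with TAMRA read by polarization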
ARFGAP1 inh: inhibitors of rat ARFGAP1; Q62848; Arfgap1-stimulated ARF1 GTP hydrolysis, GDP FP detection; inhibition, % at 16.5 µM; 360,000 compounds, 0.26% hits; AID 651572;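 active means inhibition above a per-plate limit, mean inhibition of low control wells plus 3 SD, cut at about 25% in these data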
Target sequence (Q62848 1-136 limits assumed): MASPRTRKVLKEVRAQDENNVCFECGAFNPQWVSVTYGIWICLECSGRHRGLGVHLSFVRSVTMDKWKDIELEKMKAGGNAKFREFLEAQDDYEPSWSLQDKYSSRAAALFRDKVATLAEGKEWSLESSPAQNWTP
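Assay system: Rat Arfgap1 GAP domain (His6, aa 1-136), purified enzyme | Buffer or medium: HEPES 25 mM pH 7.5, NaCl 150 mM, MgCl2, DTT | Schedule: GTP hydrolysis reaction 2 h at 25 °C | Signal: FP of antibody-bound GDP Alexa 633 tracer, ex 620/em 688 nm | Measure: Percent inhibition of Arfgap1-stimulated GTP hydrolysis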
Each line names hits and unclear results; the compound was inactive in the other large screens; ! = repeats disagree.

CC1(C)Cc2c(cnn2-c2ccc(F)cc2)C(NC(=O)C2=CC(=O)CC(C)(C)O2)C1 (configuration not stated)	none
CCC(C)Sc1ccc([C@H]2N[C@@](Cc3ccccc3)(C(=O)OC)[C@H]3C(=O)N(CC)C(=O)[C@@H]23)cc1 (some centres not stated)	none
Cc1ccc2nc(-c3ccc(F)cc3)c(Cc3cccc(Cl)c3)n2c1	UHRF1 binding 65.8
CN(C)C(=O)c1cccc(-c2cnc3c(NC=O)cc(-c4ccccc4Cl)cn23)c1	none
Cc1ccc(Cc2c(-c3ccc(Cl)cc3)nc3cc(C)ccn23)cc1	UHRF1 binding 22
O=C(CSc1nc(-c2ccccc2)cs1)Nc1ccccc1[N+](=O)[O-]	none
CN(C)C(=O)[C@H]1C[C@H]1[C@@H](O)[C@H](CO)NC(=O)[C@H](Cc1ccccc1)NC(=O)OC(C)(C)C	UHRF1 binding 28
COC(=O)Cc1nnn2c1[C@H](C)[C@H](C(C)(C)C)OCC2	none
O=C(O)c1ccc(C(=O)c2ccc3c(c2)C(=O)N(CCO)C3=O)cc1	UHRF1 binding 22
COc1ccc(C#Cc2cnc3c(c2)C(=O)N([C@H](C)CO)C[C@H](C)[C@@H](CN(C)C(=O)Nc2cccc(OC)c2)O3)cc1	none
CC(c1c[nH]c2ccccc12)c1c[nH]c2ccc(Br)cc12 (configuration not stated)	none (no result: ASAP1 inh, TCR CD3 inh, ARFGAP1 inh)
CC(C)c1ccc(OCC(=O)N2CCc3ccccc3C2)cc1	none
CC(=O)Nc1cc(Cl)c(N=Cc2ccc(O)cc2O)cc1Cl	LEDGF integ inh 24.5
CC(C)=CCC/C(C)=C/CC/C(C)=C/CC/C(C)=C/CC1=C(C)C(=O)c2ccccc2C1=O	none
c1coc(-c2nc3ccccc3nc2-c2ccco2)c1	LEDGF integ inh 48, UHRF1 binding 53, TCR CD3 inh 34
CCCCc1cn([C@@H](CCCCN)C(=O)N2CCNCC2)nn1	UHRF1 binding 24.3
CCOc1ccccc1/C=C/c1onc(C)c1S(=O)(=O)N1CCC(C(=O)N(CC)CC)CC1	MBD2 DNA inh 13
CN1CCN(c2nc(-c3cccc([N+](=O)[O-])c3)nc3ccccc23)CC1	none
CCCOc1ccc(C(=O)Nc2ccc(S(=O)(=O)N3CCN(C)CC3)cc2)cc1	none
CCOc1ccccc1Nc1nnc(SCC(=O)N(C)C2CCS(=O)(=O)C2)s1 (configuration not stated)	none
COc1cc(OC)c2ccc(=O)oc2c1C(CCN1CCOCC1)c1ccc2c(c1)OCO2 (configuration not stated)	UHRF1 binding 26
COC(=O)CC1=NN(c2nc3ccccc3s2)C(=O)/C1=C/N(C)C	UHRF1 binding 78.6
CC(=O)c1cccc(NC(=O)c2cc(C)no2)c1	UHRF1 binding 64
Cc1ccc(N=Nc2cc(C)ccc2O)c(C)c1	none
COC(=O)Cc1cc(=O)n(-c2nc3ccccc3[nH]2)[nH]1	TCR CD3 inh 21.9
C[C@@H]1CN([C@@H](C)CO)C(=O)c2cc(Br)cnc2O[C@H]1CN(C)C(=O)CCN1CCCCC1	none
COc1ccc(Cl)cc1Cn1c(C)c(C(=O)NCc2ccc3c(c2)OCCO3)sc1=O	UHRF1 binding 43
O=C(NCc1cccnc1)c1ccc(Cl)c(Cl)c1	UHRF1 binding 37
Cc1ccc(C(=O)NNC(=S)NC(=O)c2ccco2)cc1	none
CN(C)CCCN(C(=O)c1ccco1)c1nc(-c2ccc(Cl)cc2)cs1	UHRF1 binding 81
Cc1ccc(S(=O)(=O)N(C)C[C@@H]2OCCCC[C@H](C)Oc3ccc(NC(=O)Nc4ccc(F)cc4)cc3C(=O)N([C@H](C)CO)C[C@H]2C)cc1	none
CCOC(=O)CC1COc2ccccc2N1C(=O)c1cccc([N+](=O)[O-])c1 (configuration not stated)	UHRF1 binding 40
COc1ccc(CC(=O)Oc2ccc(C)cc2Br)cc1OC	LEDGF integ inh 14
Cc1[nH]c2ccccc2c1SCC(=O)N1CCC(C)CC1	UHRF1 binding 25
Cc1cccc(NC2=C(C#N)C(=O)NC3(CCCC3)S2)c1	UHRF1 binding 23.6
Cc1ccc2nc(-c3ccc(F)cc3)c(CC3CCCCC3)n2c1	UHRF1 binding 21
CCCCCCCCNS(=O)(=O)CCNCc1ccccc1	UHRF1 binding 23
CC(C)C(=O)Nc1ccc(NC(=O)c2ccc3c(c2)OCO3)cc1	none
CC1(c2ccccc2)NC(=O)N(CC(=O)NCC2CCCO2)C1=O (configuration not stated)	none

Screens: PubChem BioAssay, The Scripps Research Institute Molecular Screening Center
